1 compound from ChEMBL document CHEMBL5653605, “Reduced VEGF production, angiogenesis, and vascular regrowth contribute to the antitumor properties of dual mTORC1/mTORC2 inhibitors” (Cancer Res, 2011) can be followed below.

Active and inactive are the calls of the source.

Series [1] concerns Mus musculus. As to the kind of experiment: In vivo inhibition of S6K phosphorylation in RIP-Tag2 mouse with pancreatic islet cell carcinoma 75 mg/kg, po bid administered via gavage and measured after 7 days by immunohistochemistry. The settings on record: time 7.0 day. Type of series: functional, organism-based. In short, it runs like this:
(§1)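 RIP-Tag2 mice aged 9–10 weeks dosed 75 mg/kg BID by gavage for 7 days, vehicle Labrifil or water; perfusion fixation, 60–80 µm tumor sections immunostained for phospho-4E-BP1, phospho-Akt or phospho-S6K with CD31; fluorescence/confocal imaging; 3–8 mice per group.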

For series [2], the system named is Pancreatic islet cell carcinoma. As to the kind of experiment: Antitumor activity against pancreatic islet cell carcinoma in RIP-Tag2 mouse assessed as reduction in VEGF production by measuring reduction in tumor cell associated fluorescence intensity at 75 mg/kg, po bid administered via gavage and measured after 7 days by immunohistochemical staining based confocal microscopic analysis relative to control. Type of series: functional. More on the design: scale not given: the % may be the effect or the level left. The settings on record: time 7 day. The essentials: (§2)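 Treatment began in RIP-Tag2 mice at 9–10 weeks: 75 mg/kg gavage BID for 1, 4 or 7 days, or 20 mg/kg ip QD for 7 days; vehicle Labrifil or water. Tissue fixed by vascular perfusion and 60–80 µm sections stained for VEGF with CD31. VEGF fluorescence intensity measured over whole tumor, tumor cells, or tumor vessels. 3–8 mice/group; ANOVA, Fisher PLSD.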

The test system is the same in series [3]. The series is described as follows: Antivascular activity in pancreatic islet cell carcinoma in RIP-Tag2 mouse assessed as suppression of tumor regrowth by measuring reduction in vessel density at 75 mg/kg, po bid administered via gavage pretreated with OSI-930 for 7 days at 200 mg/kg, po followed by compound administration and measured after 1 day. Type of series: functional, organism-based.

Series [4] addresses DNA-dependent protein kinase catalytic subunit (Homo sapiens, UniProt P78527). The series is described as follows: Inhibition of DNA-PK activity (unknown origin) presence of ATP.
Series [5] addresses Dual specificity mitogen-activated protein kinase kinase 2 (Homo sapiens) (UniProt P36507). As to the kind of experiment: Inhibition of MEK2 (unknown origin).
Series [6] is described as follows: Drug concentration in nu/nu CD-1 mouse plasma xenografted with human GEO cells at 75 mg/kg administered for 14 days and measured 8 hr post last dose. Type of series: ADME, organism-based.
Series [7] in a line: Inhibition of MAPK (unknown origin) signaling axis assessed as reduction in phosphorylated ERK1/2 level by cell based assay. The settings on record: Homo sapiens.
The subject of series [8] is Pancreatic islet cell carcinoma. The series is described as follows: Antitumor activity against pancreatic islet cell carcinoma in RIP-Tag2 mouse assessed as reduction in VEGF-A expression at 75 mg/kg, po bid administered via gavage and measured after 1 to 7 days by immunoprecipitation based densitometric analysis relative to control. Type of series: functional. Further details: scale not given: the % may be the effect or the level left. The settings on record: time 1-7 day. In short, it runs like this:
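VEGF in tumor lysates from treated RIP-Tag2 mice (9–10 weeks old at start; 75 mg/kg gavage BID or 20 mg/kg ip QD) measured with mouse angiogenesis antibody arrays, read as pixel density. 3–8 mice/group, SEM; ANOVA with Fisher PLSD.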

Series [9] has as its target Phosphatidylinositol 4,5-bisphosphate 3-kinase catalytic subunit delta isoform (Homo sapiens) (UniProt O00329). The series is described as follows: Inhibition of PI3Kdelta (unknown origin) at 3 uM by Ambit Kinomescan assay relative to control.
Series [10] deals with Phosphatidylinositol 4,5-bisphosphate 3-kinase catalytic subunit beta isoform (Homo sapiens, UniProt P42338). As to the kind of experiment: Inhibition of PI3Kbeta (unknown origin) in presence of ATP by HTRF assay. The essentials: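 PI3K activity by HTRF assay at […] ATP.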
On the technique in general: TR-FRET usually uses a lanthanide donor and a delayed reading to cut background.

Series [11] concerns Pancreatic islet cell carcinoma. The series is described as follows: Antitumor activity against pancreatic islet cell carcinoma in RIP-Tag2 mouse assessed as reduction in VEGF production by measuring reduction in fluorescence in entire tumor at 75 mg/kg, po bid administered via gavage and measured after 7 days by immunohistochemical staining based confocal microscopic analysis relative to control. Type of series: functional. The note with it: time 7 day. Further details: scale not given: the % may be the effect or the level left. The essentials:
as §2

Series [12] shares this test system. As to the kind of experiment: Antitumor activity against pancreatic islet cell carcinoma in RIP-Tag2 mouse assessed as reduction in VEGF production by measuring reduction in tumor vessels associated fluorescence intensity at 75 mg/kg, po bid administered via gavage and measured after 1 to 7 days by immunohistochemical staining based confocal microscopic analysis relative to control. Type of series: functional. More on the design: scale not given: the % may be the effect or the level left. The settings on record: time 1-7 day. In short, it runs like this:
as §2

Another series addresses mTORC1 (Homo sapiens, UniProt P42345). The series is described as follows: Competitive inhibition of mTORC1 immunoprecipitated from human HeLa cells using His-tagged 4E-BP1 as substrate incubated for 30 mins in presence of ATP by chemiluminescence based ELISA. The essentials:
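Native mTORC1 or mTORC2 complex immunoprecipitated from HeLa lysates; kinase reaction run at 1 mM ATP.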

Series [13] concerns the target Epidermal growth factor receptor (Homo sapiens, UniProt P00533). The series is described as follows: Inhibition of EGFR phosphorylation (unknown origin) by cell based assay.
Series [14] deals with Proto-oncogene tyrosine-protein kinase Src (Homo sapiens, UniProt P12931). As to the kind of experiment: Inhibition of SRC (unknown origin) assessed as reduction in phosphorylated FAK level by cell based assay.
Series [15] relates to Mus musculus. The series is described as follows: In vivo inhibition of AKT phosphorylation in RIP-Tag2 mouse with pancreatic islet cell carcinoma 75 mg/kg, po bid administered via gavage and measured after 7 days by immunohistochemistry. Type of series: functional, organism-based. The settings on record: time 7.0 day. The essentials:
as §1

Series [16] relates to Pancreatic islet cell carcinoma. As to the kind of experiment: Antivascular activity in pancreatic islet cell carcinoma in RIP-Tag2 mouse assessed as reduction in intratumoral hemorrhage by measuring reduction in TER-119 immunoreactivity at 75 mg/kg, po bid pretreated with OSI-930 for 7 days at 200 mg/kg, po followed by compound administration and measured after 4 days by confocal microscopic analysis relative to control. Type of series: functional. The note with it: time 4 day. More on the design: scale not given: the % may be the effect or the level left. In short, it runs like this: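 Regrowth design in 10-week-old RIP-Tag2 mice: OSI-930 200 mg/kg gavage QD for 7 days, then 4 days of vehicle, 75 mg/kg gavage BID, or 20 mg/kg ip QD; controls received vehicle for 11 days. Perfusion-fixed sections stained for CD31 for vessel density or for the erythrocyte marker TER-119, quantified by confocal microscopy. 3–8 mice/group; ANOVA, Fisher PLSD.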

For series [17], the target named is Mitogen-activated protein kinase 10 (Homo sapiens) (UniProt P53779). As to the kind of experiment: Inhibition of JNK3 (unknown origin).
Series [18] deals with Mus musculus. As to the kind of experiment: In vivo inhibition of 4E-BP1 phosphorylation in RIP-Tag2 mouse with pancreatic islet cell carcinoma 75 mg/kg, po bid administered via gavage and measured after 7 days by immunohistochemistry. The note with it: time 7.0 day. Type of series: functional, organism-based. In short, it runs like this:
as §1

Series [19] has as its system Pancreatic islet cell carcinoma. The series is described as follows: Antivascular activity against pancreatic islet cell carcinoma in RIP-Tag2 mouse assessed as reduction in vascular sprouts at 75 mg/kg, po bid administered via gavage and measured after 7 days by immunohistochemical staining based fluorescence microscopic analysis relative to control. Type of series: functional. Further details: scale not given: the % may be the effect or the level left. The settings on record: time 7 day. In short, it runs like this: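 For 7 days, RIP-Tag2 mice, 9–10 weeks old, received 75 mg/kg gavage BID, 200 mg/kg gavage QD, or 20 mg/kg ip QD. Perfusion-fixed tumors cut at 60–80 µm and stained for CD31 and type IV collagen basement membrane. Vessel area density from fluorescence images with threshold 30–50; sprouts and empty basement membrane sleeves examined by confocal microscopy. 3–8 mice/group; ANOVA, Fisher PLSD.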

The test system is the same in series [20]. The series is described as follows: Antitumor activity against pancreatic islet cell carcinoma in RIP-Tag2 mouse assessed as induction of apoptosis by measuring caspase-3 activation at 75 mg/kg, po bid administered via gavage and measured after 7 days by immunohistochemistry analysis. The note with it: time 7.0 day. Type of series: functional, organism-based. The essentials: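 RIP-Tag2 mice aged 9–10 weeks dosed by gavage BID for 7 days; vehicle Labrifil or water. Mice fixed by vascular perfusion, tumors cut into 60–80 µm sections. Proliferating cells stained for phospho-histone H3 and apoptotic cells for activated caspase-3. Sections imaged by fluorescence/confocal microscopy. Body weight checked daily, fluids given if loss exceeded 10%. 3–8 mice per group, SEM, ANOVA with Fisher PLSD.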

Chain of Mitogen-activated protein kinase 10 (Homo sapiens) (P53779 whole entry): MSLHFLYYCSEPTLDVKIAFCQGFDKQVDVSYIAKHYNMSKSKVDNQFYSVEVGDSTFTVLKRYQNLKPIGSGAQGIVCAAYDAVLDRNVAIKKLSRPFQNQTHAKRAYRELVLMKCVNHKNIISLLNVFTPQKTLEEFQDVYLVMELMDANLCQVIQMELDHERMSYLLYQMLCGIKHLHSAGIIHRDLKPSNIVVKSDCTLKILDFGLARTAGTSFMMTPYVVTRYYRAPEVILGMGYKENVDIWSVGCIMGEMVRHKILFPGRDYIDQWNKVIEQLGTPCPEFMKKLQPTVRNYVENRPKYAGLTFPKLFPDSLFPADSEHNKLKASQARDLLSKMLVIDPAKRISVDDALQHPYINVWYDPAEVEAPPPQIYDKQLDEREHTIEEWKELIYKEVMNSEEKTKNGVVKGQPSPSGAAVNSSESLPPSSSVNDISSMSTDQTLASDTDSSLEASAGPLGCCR
Chain of Dual specificity mitogen-activated protein kinase kinase 2 (Homo sapiens) (P36507 whole entry): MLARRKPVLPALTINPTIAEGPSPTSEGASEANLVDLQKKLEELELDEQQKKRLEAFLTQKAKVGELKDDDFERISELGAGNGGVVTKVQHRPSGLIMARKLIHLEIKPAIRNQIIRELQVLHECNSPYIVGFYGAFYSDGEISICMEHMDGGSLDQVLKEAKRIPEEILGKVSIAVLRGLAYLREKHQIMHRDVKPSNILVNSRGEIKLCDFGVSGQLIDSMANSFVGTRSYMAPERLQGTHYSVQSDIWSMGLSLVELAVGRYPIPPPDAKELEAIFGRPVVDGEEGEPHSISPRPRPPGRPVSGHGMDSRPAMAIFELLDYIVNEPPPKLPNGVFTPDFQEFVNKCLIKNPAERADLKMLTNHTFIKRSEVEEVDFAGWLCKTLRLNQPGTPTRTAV
Chain of Proto-oncogene tyrosine-protein kinase Src (P12931 2-536 limits assumed): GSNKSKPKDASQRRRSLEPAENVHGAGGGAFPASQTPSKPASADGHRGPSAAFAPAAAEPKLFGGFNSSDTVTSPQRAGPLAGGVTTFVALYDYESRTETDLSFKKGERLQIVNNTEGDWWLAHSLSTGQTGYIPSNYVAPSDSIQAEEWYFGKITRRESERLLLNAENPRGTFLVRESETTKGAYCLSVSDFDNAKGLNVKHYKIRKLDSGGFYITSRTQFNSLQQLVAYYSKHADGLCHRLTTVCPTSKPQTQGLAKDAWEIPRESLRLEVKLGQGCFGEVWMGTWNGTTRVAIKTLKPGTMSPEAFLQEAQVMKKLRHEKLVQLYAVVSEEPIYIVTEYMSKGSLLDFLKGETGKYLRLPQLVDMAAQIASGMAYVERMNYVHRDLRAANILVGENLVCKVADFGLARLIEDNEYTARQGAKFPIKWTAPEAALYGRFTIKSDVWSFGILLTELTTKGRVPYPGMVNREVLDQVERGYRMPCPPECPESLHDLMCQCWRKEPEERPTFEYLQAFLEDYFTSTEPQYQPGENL
Chain of Phosphatidylinositol 4,5-bisphosphate 3-kinase catalytic subunit beta isoform (P42338 whole entry, canonical isoform): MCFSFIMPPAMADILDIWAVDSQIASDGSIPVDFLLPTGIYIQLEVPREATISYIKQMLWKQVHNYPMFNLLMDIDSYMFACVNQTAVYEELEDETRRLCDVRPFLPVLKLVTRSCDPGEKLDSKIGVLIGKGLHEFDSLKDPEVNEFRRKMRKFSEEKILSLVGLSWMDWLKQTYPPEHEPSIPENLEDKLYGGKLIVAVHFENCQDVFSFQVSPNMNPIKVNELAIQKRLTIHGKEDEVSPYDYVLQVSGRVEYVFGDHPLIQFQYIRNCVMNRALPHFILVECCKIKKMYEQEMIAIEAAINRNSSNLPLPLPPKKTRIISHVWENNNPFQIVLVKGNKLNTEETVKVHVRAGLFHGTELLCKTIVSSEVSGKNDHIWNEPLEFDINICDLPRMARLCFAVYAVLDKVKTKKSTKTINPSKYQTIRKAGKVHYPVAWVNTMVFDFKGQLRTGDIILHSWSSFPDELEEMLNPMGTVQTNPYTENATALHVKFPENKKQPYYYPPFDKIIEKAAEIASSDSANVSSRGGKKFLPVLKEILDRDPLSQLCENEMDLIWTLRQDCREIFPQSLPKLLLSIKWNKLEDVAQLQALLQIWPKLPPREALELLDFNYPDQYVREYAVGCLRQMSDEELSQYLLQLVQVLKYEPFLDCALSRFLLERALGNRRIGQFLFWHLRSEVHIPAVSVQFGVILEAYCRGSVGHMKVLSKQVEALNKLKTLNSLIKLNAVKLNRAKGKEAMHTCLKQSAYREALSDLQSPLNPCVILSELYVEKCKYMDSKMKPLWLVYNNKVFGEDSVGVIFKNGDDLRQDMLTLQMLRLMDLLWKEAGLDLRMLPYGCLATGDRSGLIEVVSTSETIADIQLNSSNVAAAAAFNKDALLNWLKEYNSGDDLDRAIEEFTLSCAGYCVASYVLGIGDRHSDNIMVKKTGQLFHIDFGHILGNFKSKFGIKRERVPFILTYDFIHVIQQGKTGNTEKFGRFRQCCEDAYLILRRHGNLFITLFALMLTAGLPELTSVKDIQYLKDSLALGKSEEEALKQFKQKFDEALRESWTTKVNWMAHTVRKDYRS
Chain of Epidermal growth factor receptor (P00533 whole entry): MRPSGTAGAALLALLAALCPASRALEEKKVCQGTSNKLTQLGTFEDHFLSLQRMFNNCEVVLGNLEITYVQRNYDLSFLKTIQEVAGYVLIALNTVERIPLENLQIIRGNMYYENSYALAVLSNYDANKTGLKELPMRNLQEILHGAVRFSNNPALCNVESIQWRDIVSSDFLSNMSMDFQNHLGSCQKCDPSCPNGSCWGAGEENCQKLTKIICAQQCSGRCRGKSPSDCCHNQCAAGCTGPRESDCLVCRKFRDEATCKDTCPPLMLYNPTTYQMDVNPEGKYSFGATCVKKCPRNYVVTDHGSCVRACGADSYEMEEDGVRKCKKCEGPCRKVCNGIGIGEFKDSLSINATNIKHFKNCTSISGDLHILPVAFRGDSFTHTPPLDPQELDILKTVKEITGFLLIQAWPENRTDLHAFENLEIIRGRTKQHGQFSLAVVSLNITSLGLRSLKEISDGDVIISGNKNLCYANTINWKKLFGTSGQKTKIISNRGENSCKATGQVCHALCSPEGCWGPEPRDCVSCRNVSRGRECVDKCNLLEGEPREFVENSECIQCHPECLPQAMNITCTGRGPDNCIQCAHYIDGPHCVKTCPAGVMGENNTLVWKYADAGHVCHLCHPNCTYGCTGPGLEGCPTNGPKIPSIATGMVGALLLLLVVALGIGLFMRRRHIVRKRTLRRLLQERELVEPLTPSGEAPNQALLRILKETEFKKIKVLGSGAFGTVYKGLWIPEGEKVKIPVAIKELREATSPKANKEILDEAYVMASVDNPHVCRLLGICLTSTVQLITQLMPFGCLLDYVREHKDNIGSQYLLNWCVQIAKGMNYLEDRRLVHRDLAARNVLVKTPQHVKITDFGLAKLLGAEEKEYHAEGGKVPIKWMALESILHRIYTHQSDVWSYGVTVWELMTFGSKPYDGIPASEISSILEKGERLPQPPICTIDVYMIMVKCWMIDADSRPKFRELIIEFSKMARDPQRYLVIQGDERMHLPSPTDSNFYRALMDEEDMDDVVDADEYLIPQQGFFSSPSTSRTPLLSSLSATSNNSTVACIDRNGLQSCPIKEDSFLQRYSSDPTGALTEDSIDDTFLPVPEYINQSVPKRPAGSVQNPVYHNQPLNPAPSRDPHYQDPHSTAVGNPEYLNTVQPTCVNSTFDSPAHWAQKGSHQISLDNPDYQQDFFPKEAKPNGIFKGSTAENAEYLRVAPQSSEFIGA
Chain of Phosphatidylinositol 4,5-bisphosphate 3-kinase catalytic subunit delta isoform (Homo sapiens) (O00329 whole entry, canonical isoform): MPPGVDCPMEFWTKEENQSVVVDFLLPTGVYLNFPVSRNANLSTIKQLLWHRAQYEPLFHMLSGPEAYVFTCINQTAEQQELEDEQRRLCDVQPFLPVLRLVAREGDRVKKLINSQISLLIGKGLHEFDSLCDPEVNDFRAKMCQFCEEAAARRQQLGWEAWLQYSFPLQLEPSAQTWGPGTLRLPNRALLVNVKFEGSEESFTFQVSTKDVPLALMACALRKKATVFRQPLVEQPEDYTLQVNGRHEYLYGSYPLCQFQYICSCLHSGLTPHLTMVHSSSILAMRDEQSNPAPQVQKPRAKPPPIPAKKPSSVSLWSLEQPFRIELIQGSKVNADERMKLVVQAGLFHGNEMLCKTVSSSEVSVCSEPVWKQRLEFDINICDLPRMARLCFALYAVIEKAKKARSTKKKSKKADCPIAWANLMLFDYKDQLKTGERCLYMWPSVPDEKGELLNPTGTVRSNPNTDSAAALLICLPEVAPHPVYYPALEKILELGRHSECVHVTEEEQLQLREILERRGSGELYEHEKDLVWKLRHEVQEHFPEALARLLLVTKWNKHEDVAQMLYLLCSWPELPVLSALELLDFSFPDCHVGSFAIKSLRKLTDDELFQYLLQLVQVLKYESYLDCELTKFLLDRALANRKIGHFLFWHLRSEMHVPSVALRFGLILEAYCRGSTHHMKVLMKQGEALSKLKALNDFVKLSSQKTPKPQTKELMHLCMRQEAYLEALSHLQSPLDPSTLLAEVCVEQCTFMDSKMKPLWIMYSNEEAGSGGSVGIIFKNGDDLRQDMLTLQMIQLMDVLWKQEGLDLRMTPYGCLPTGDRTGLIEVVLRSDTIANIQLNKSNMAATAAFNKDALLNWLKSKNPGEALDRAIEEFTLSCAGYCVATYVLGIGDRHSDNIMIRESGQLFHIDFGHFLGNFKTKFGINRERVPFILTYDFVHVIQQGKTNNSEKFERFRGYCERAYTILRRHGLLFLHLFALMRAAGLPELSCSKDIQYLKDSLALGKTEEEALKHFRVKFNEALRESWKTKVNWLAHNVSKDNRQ

Turning to `Nc1nccn2c1c(-c1cc3cccc(Cl)c3[nH]1)nc2[C@H]1CC[C@H](C(=O)O)CC1`, the inhibition result (with Mus musculus [1]; in series [5]; in the series on Mus musculus [15]; in [17]; with Mus musculus [18]) was “Active” in each case. Further, the Activity is reported as 65% in [2]; 72% in series [8]; 45% in series [11]; 48% in series [12]; 50% in series [16]; 54% in series [19]. Besides, the result in series [3] was inactive. Moreover, the half-inhibitory concentration (IC50) (usually the concentration needed to halve the response being measured) in series [4] was 3.2 µM; in series [7], above 40 µM; in series [10], 9.3 µM; at mTORC1, 0.029 µM; in [13] it was above 40 µM; in [14], above 40 µM. Further, in series [6], the concentration at 344 h was determined as 13.2 µM. For the same compound, the inhibition (as a rule, the change of the read-out against control, counted positive when it falls) in [9] was above 90%. Besides, in [20], the result was Active.
